In paper PMC4238785 (British Journal of Clinical Pharmacology, 2014):
Where two headings read alike, the source gives them in different places.

Assays:
[1] = assay type: in vivo, human; conditions: for Tmax / Vd/F: male, human, plasma, po
Outline: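 Healthy subjects received a single oral 20 mg test-compound dose with 240 ml water after an overnight fast, continued to 4 h. Period 2, after a 5−7 day washout: CYP3A4 inhibitor 400 mg orally once daily for 7 days, co-dosed on day 5. Plasma was sampled predose–72 h, acidified (citrate, pH 1.5) and run by chiral LC-MS. Ratios: ANOVA (log values, period and subject effects), least-square geometric means, 90% CI.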

CYP3A4 = conditions: [14C]-apremilast, in vitro; cited from earlier work
CYP1A2 = conditions: [14C]-apremilast, in vitro; cited from earlier work
OATP1B3 = conditions: in vitro studies, no reference given; cited from earlier work
[2] = acidic conditions; no reference given; cited from earlier work
MDR1 = conditions: in vitro studies, no reference given; cited from earlier work
[3] = assay type: in vivo, human
Outline: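 Healthy subjects fasted overnight and received a single oral 30 mg test-compound dose in each of three periods. After a 4-day washout, it was followed 5 min later by 600 mg i.v. inducer over 30 min. Then 600 mg oral inducer daily on days 7–21, co-dosed on day 20. Plasma (predose–48 h) was citric-acid stabilised, extracted with MTBE and run by achiral LC-MS. Ratios: ANOVA of log values, geometric-mean 90% CI.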

CYP2A6 = conditions: [14C]-apremilast, in vitro; cited from earlier work
[4] = cited from earlier work
OATP1B1 = conditions: in vitro studies, no reference given; cited from earlier work
[5] = midazolam with rifampicin; cited from earlier work
[6] = apremilast 20 mg with ketoconazole 400 mg once daily vs alone
[7] = apremilast given with ketoconazole vs alone
[8] = with ketoconazole vs apremilast 20 mg alone, least-square geometric means
[9] = multiple oral doses of rifampicin vs apremilast alone
[10] = with i.v. rifampicin vs apremilast 30 mg alone, least-square geometric means

CCOc1cc([C@@H](CS(C)(=O)=O)N2C(=O)c3cccc(NC(C)=O)c3C2=O)ccc1OC [apremilast]
fraction of apremilast excreted unchanged in the urine ([1]; KETO study, overall): < 5%
CL/F ([1]; apremilast 20 mg single oral dose alone, n = 18, arithmetic mean (SD)): 10.2 (3.5) l h^−1
increase of AUC(0,∞) by ketoconazole [1, 6]: ≈ 36%
increase of Cmax by ketoconazole [1, 6]: 5%
change in renal clearance [1, 7]: no meaningful change
increase in the percentage of urinary excretion [1, 7]: approximately 36%
Tmax [1]: 4 h
Vd/F [1]: 84 L
Tmax ([1]; 20 mg): 2.5 h
Vd/F ([1]; 20 mg): 111 L
AUC(0,∞) Ratio (90% CI) [1, 8]: 136.4 (126.2, 147.5) %
CL/F Ratio (90% CI) [1, 8]: 73.3 (67.8, 79.2) %
Cmax Ratio (90% CI) [1, 8]: 104.9 (92.2, 119.3) %
Vz/F Ratio (90% CI) [1, 8]: 77.5 (69.8, 86.1) %
t1/2 Ratio (90% CI) [1, 8]: 106.5 (100.3, 112.7) %
rate of metabolism by CYP isoform (CYP3A4): high rate
rate of metabolism by CYP isoform (CYP1A2): lower rates of metabolism
transporter substrate (OATP1B3): not a substrate
stability [2]: stable
transporter substrate (MDR1): is a MDR1 substrate
increase in Cmax ([3]; after i.v. rifampicin vs apremilast alone): 13%
CL/F ([3]; apremilast 30 mg single oral dose alone, n = 21, arithmetic mean (SD)): 10.0 (3.02) l h^−1
Tmax ([3]; apremilast 30 mg single oral dose alone, n = 21, median (range)): 2.0 (0.5–5.0) h
Tmax ([3]; both, human, plasma, oral): 1.25 h
Vd/F ([3]; both, human, plasma, oral): 115 L
Tmax ([3]; both, human, plasma, po): 1 h
Vd/F ([3]; both, human, plasma, po): 342 L
half-life ([3]; both, human, plasma, po): 6.31 h
Tmax ([3]; both, human, plasma, po, 30 mg): 2 h
Vd/F ([3]; both, human, plasma, po, 30 mg): 119 L
half-life ([3]; both, human, plasma, po, 30 mg): 8.2 h
decrease of Cmax [3, 9]: approximately 43%
decrease of mean AUC(0,∞) [3, 9]: ≈ 72%
increase of apremilast clearance [3, 9]: ≈ 3.6 fold
AUC(0,∞) Ratio (90% CI) [3, 10]: 95.71 (88.0, 104.1) %
Cmax Ratio (90% CI) [3, 10]: 113.1 (103.2, 123.9) %
rate of metabolism by CYP isoform (CYP2A6): lower rates of metabolism
dose excreted unchanged in urine [4]: 3%
transporter substrate (OATP1B1): not a substrate

Cc1ncc2n1-c1ccc(Cl)cc1C(c1ccccc1F)=NC2 [midazolam]
exposure relative to administration alone [5]: 4%

CCOc1cc(C(CS(C)(=O)=O)N2C(=O)c3cccc(N)c3C2=O)ccc1OC (stereo not drawn) [CC-10055]
concentrations in urine ([1]; KETO study): no detectable concentrations
overall metabolite to parent ratios in plasma ([1]; KETO study): ≤ 5%
